# Screens deposited in PubChem BioAssay by The Scripps Research Institute Molecular Screening Center.
# TCR-CD3 inh = human TCR-CD3 binding inhibition; TAMRA-labeled TCR probe fluorescence, biochemical; inhibition, % at 9.4 µM; hit rate 0.37% among 360,000; AID 651800;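 also: recombinant mutant TCR 2C K166C tagged with TAMRA read by polarization; 0% = receptor in buffer alone and 100% = receptor with positive control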
# SIAE inh = human SIAE inhibition, primary screen; SIAE FP-Rh probe binding, fluorescence polarization; inhibition, % at 9.66 µM; hit rate 0.69% among 370,000; AID 1053197;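 active = inhibition above a cutoff: mean of compounds within the control limits plus 3 SD of those, cut at about 17% in these data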;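 also: 0% = plate median of compound wells and 100% = probe without SIAE protein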
# rCAG binder = r(CAG) repeat RNA binding | TO-PRO-1 dye displacement fluorescence | hit rate 1.3% among 370,000 | inhibition, % at 3 µM | AID 651821;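 active = inhibition above the plate cutoff, the mean of all test compounds on that plate plus 3 SD, cut at about 35% in these data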;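 also: 0% = DMSO alone and 100% = 100 µM mitoxantrone as full dye displacement; higher means more dye released from RNA so lower well fluorescence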
# HTRA1 inhibitor = inhibitors of human serine peptidase HTRA1; Q92743; recombinant HTRA1, FP-rhodamine activity-based probe, fluorescence polarization; inhibition, % at 5.96 µM; hit rate 0.5% among 340,000; in the data active = inhibition above about 36%;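 also: 0% = enzyme with DMSO and 100% = wells lacking enzyme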
# Target sequence (Q92743 whole entry, looked up): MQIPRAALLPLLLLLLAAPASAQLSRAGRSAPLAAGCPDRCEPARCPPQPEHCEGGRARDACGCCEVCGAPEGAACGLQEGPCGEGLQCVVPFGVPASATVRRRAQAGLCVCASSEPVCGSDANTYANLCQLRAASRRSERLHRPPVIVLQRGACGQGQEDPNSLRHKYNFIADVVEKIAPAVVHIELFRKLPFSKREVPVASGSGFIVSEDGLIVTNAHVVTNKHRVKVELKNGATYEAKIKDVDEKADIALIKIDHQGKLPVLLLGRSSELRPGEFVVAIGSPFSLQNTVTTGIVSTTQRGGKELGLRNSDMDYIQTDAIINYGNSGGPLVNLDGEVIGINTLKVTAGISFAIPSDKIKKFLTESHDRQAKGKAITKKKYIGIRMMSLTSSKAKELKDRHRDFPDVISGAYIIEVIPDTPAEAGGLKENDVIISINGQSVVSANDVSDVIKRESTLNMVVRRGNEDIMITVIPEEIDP
# mABHD4 FP = inhibits mouse alpha/beta hydrolase domain 4. Q8VD66. purified mABHD4, FP-Rh probe fluorescence polarization. inhibition, % at 8.92 µM. hit rate 0.54% among 370,000. AID 720543;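 active = inhibition exceeding the mean over every tested compound plus 3 SD, cut at about 30% in these data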;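 also: 0% = plate median of compound wells and 100% = S159A mutant with DMSO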
#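 System: mouse ABHD4 enzyme, wild type / Medium: HEPES pH 7.0, NaCl, Pluronic buffer / Reagent: FP-Rh activity-based fluorescent probe / Control set: S159A mutant high control, sample median low control / Detection: fluorescence polarization with parallel and perpendicular emission, 525/598 nm / Schedule: 45 min + 60 min at 25 °C / Compound dosing: 8.92 µM, single dose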
# BSA probe FL = interferes with TAMRA-BSA probe, flagging TCR-CD3 hits. inhibition, % at 9.4 µM. shares compounds with TCR-CD3 inh. hit rate 10% among 1,200. AID 652035. TAMRA-labeled BSA probe fluorescence counterscreen; in the data active = inhibition above about 23%;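 also: 0% = buffer low control and 100% = reference high control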
# TCR-CD3 conf = TCR-CD3 interaction inhibition, confirmation; shares compounds with TCR-CD3 inh; TAMRA-labeled TCR probe fluorescence binding assay; inhibition, % at 9.4 µM; hit rate 48% among 1,200
# The depositor's hits bear a star; nt = no result given. Hits are enriched below; roughly 2.5% of the tested compounds scored in any of these assays. Rule as the data show it, unless noted: active = inhibition above about 19%; inactive = the rest.
SMILES,TCR-CD3 inh,SIAE inh,rCAG binder,HTRA1 inhibitor,mABHD4 FP,BSA probe FL,TCR-CD3 conf
Cc1ccc(NC(=O)c2ccc(S(=O)(=O)N3CC(C)CC(C)C3)cc2)cc1S(=O)(=O)N1CCOCC1 (stereo unspecified),12.8,-101.8,4.8,-4.3,-1.6,nt,nt
OCc1nc2ccccc2n1CCc1ccccc1,23.2*,-7.3,-0.8,-0.5,-1.5,-5.7,-3.2
S=c1[nH]nc(-c2n[nH]c3c2CCC3)n1N=Cc1c2ccccc2cc2ccccc12,nt,-2.8,26.1,nt,-2.6,nt,nt
O=C(CNC(=O)c1ccccc1)OCN1C(=O)c2ccccc2C1=O,-1.4,-1.8,-1.3,6.8,8.0,nt,nt
O=C(N/N=C/c1cccc([N+](=O)[O-])c1O)C(O)(c1ccccc1)c1ccccc1,27.9*,1.1,20.4,11.2,12.3,-11.7,26.2*
COc1ccccc1/C=N/NC(=O)c1ccc(N(C)S(=O)(=O)c2ccccc2)cc1,23.2*,-11.8,3.2,-33.4,-4.3,10.0,10.1
O=C(CSc1n[nH]c(-c2ccccc2O)n1)N1CCOCC1,9.7,8.7,-2.2,3.3,4.9,nt,nt
CC(=O)COc1ccc2c(C)c(C)c(=O)oc2c1,7.0,-4.1,4.1,10.4,-2.9,nt,nt
Cc1cc(C)cc(N(CC(=O)Nc2ccc(-c3nc4ccc(C)cc4s3)cc2)S(C)(=O)=O)c1,49.0*,-4.5,16.8,-25.3,-9.8,18.8,32.4*
CCc1ccccc1Nc1nc(N)nc(CSc2nnnn2C)n1,4.8,-10.6,4.0,-2.4,4.5,nt,nt
Cc1ccc(-c2ccc(/C=N/N3C(=O)C4C5C=CC(CC5)C4C3=O)o2)c([N+](=O)[O-])c1 (stereo unspecified),22.5*,9.2,0.5,-10.0,14.6,2.9,1.3
CN1CCC(OC(c2ccccc2)c2ccc(Cl)cc2)C1 (stereo unspecified),30.7*,2.5,2.2,3.9,3.7,-3.1,2.5
CC(C)(C)CC(=O)NC(=S)Nc1ccccc1C(F)(F)F,-8.3,-4.0,-6.6,-9.3,-3.1,nt,nt
COc1ccccc1N(C)S(=O)(=O)c1ccc(C(=O)NNC(=O)c2ccccc2O)cc1,23.3*,5.0,20.6,13.9,3.4,-1.4,23.6*
O=C(CC1C(=O)NCCN1Cc1cccc(F)c1)NCCCCCN1CCOCC1 (stereo unspecified),19.6*,10.4,-5.8,5.6,6.9,1.3,-0.8
CCCCCCSc1cccc(-c2nc3ccc(Cl)cn3c2NCCCC)c1,-1.5,-2.9,-0.5,-2.3,2.7,nt,nt
O=S(=O)(Nc1ccc(-c2cn3c(n2)SCC3)cc1)c1cc(F)ccc1F,0.6,3.0,20.2,-1.0,1.0,nt,nt
COc1ccc(NS(=O)(=O)c2cccc(C(=O)NNC(=O)c3ccccc3O)c2)cc1,27.6*,-2.0,18.4,19.6,16.4,-15.5,16.5
CCCNC(=O)C(Cc1ccccc1)NC(=O)c1ccc(C(F)(F)F)cc1 (stereo unspecified),22.1*,-1.7,-6.7,-3.5,5.0,-2.4,4.2
Cc1ccc(NC(=O)C(OC(=O)c2ccc(NC(N)=O)cc2)c2ccccc2)cc1Cl (stereo unspecified),45.8*,-48.8,21.8,-96.5,-130.5,17.6,31.7*
CCOC(=O)c1sc(NC(=O)C(CC)OC(=O)c2ccco2)nc1C (stereo unspecified),19.4*,-12.1,-0.3,-4.8,-4.6,-1.3,-0.9
COc1ccccc1N(C)S(=O)(=O)c1ccc(Cl)c(C(=O)NNC(=O)c2ccccc2O)c1,32.5*,-4.2,25.3,34.2,1.7,-9.8,25.0*
O=C(NCc1cccc(Br)c1)c1cc(-c2ccccc2)nn1CC1CC(c2cccnc2)=NO1 (stereo unspecified),1.0,-2.3,-3.3,-26.9,-0.3,nt,nt
O=C(O)C1CSC(c2ccco2)N1 (stereo unspecified),21.0*,7.5,20.8,11.1,14.9,-2.7,16.8
CCOC(=O)C(CC)/C(C)=N\NC(=O)c1ccccc1O (stereo unspecified),34.8*,5.7,-8.7,31.1,8.7,22.0,38.1*
NC(=S)n1[nH]c(-c2ccc([N+](=O)[O-])cc2)c(N=Nc2ccccc2[N+](=O)[O-])c1=O,0.5,3.4,4.2,-0.3,16.1,nt,nt
O=C1c2ccccc2C(=O)N1c1ccccc1,-3.7,6.1,-2.0,-3.5,3.9,nt,nt
Nn1c(=S)[nH]nc(Cc2ccc(O)cc2)c1=O,-6.1,0.3,-3.5,6.6,0.3,nt,nt
COc1ccc(-c2nc3c(Cl)cc(C(F)(F)F)cn3c2Cc2ccccc2C(F)(F)F)cc1OC,-5.2,-0.1,6.5,nt,-3.0,nt,nt
